From ChEMBL document CHEMBL5154878, “Potent Inhibition of SARS-CoV-2 nsp14 N7-Methyltransferase by Sulfonamide-Based Bisubstrate Analogues” (J Med Chem, 2022)
Active and inactive are the calls of the source. No cut-off for these calls is given here.

What was measured:
[1] = target: Replicase polyprotein 1ab (Severe acute respiratory syndrome coronavirus 2, UniProt P0DTD1); test: Inhibition of N7-MTase activity of SARS-CoV-2 N-terminus hexahistidine tag nsp14 expressed in Escherichia coli C2566 using [3H]SAM as substrate incubated for 30 mins in presence of mGpppAC4 synthetic RNA by radioactive filter binding assay
[2] = target: Replicase polyprotein 1ab (Severe acute respiratory syndrome coronavirus 2) (UniProt P0DTD1); test: Inhibition of N7-MTase activity of SARS-CoV-2 N-terminus hexahistidine tag nsp14 expressed in Escherichia coli C2566 at 5 uM using [3H]SAM as substrate incubated for 30 mins in presence of mGpppAC4 synthetic RNA by filter binding assay relative to control
[3] = Inhibition of N7-MTase activity of SARS-CoV N-terminus hexahistidine tag nsp14 expressed in Escherichia coli C2566 using [3H]SAM as substrate incubated for 30 mins in presence of mGpppAC4 synthetic RNA by radioactive filter binding assay; parameters: species or system Severe acute respiratory syndrome-related coronavirus
[4] = Inhibition of human RNA N7-MTase expressed in Escherichia coli measured using [3H]SAM as substrate incubated for 30 mins in presence of mGpppAC4 synthetic RNA by radioactive filter binding assay
[5] = Selectivity index, ratio of IC50 for human RNA N7-MTase to IC50 for SARS-CoV-2 nsp14 N7-MTase activity using [3H]SAM as substrate incubated for 30 mins in presence of mGpppAC4 synthetic RNA by radioactive filter binding assay
[6] = target: Replicase polyprotein 1ab (Severe acute respiratory syndrome coronavirus 2) (UniProt P0DTD1); test: Binding affinity to SARS-CoV-2 N-terminus hexahistidine tag nsp14 expressed in Escherichia coli C2566 assessed as change in melting temperature at 0.5 mM by SYPRO orange dye based thermal shift assay
Procedure, shortened: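 nsp14 (freshly purified, 5 μM, in 20 mM Hepes pH 7.5, 150 mM NaCl, ≤5% DMSO) incubated with compound from 500 μM down to 8.4 nM (3-fold serial dilution) plus Sypro Orange 0.00056×. Melt ramp 1 °C per minute, 25–95 °C. Tm from Boltzmann fit; ΔTm taken against DMSO control. Duplicates; Kd from inflection of ΔTm versus concentration.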

Homo sapiens = species on record: Homo sapiens; test: Inhibition of human RNA N7-MTase expressed in Escherichia coli measured upto 50 uM using [3H]SAM as substrate incubated for 30 mins in presence of mGpppAC4 synthetic RNA by radioactive filter binding assay; conditions: DDE = dose-dependent effect
[7] = target: Replicase polyprotein 1ab (Severe acute respiratory syndrome coronavirus 2) (UniProt P0DTD1); test: Inhibition of N7-MTase activity of SARS-CoV-2 N-terminus hexahistidine tag nsp14 expressed in Escherichia coli C2566 assessed as fold change using [3H]SAM as substrate incubated for 30 mins in presence of mGpppAC4 synthetic RNA by radioactive filter binding assay
[8] = system: Severe acute respiratory syndrome coronavirus 2; test: Binding affinity to SARS-CoV N-terminus hexahistidine tag nsp14 expressed in Escherichia coli C2566 assessed as shift in melting temperature at >2 uM by SYPRO orange dye based thermal shift assay

| Structure (SMILES) | IC50 [1] [µM] | inhibition [2] [%] | also measured |
| --- | --- | --- | --- |
| N#Cc1cccc(S(=O)(=O)NC[C@H]2O[C@@H](n3cnc4c(N)ncnc43)[C@H](O)[C@@H]2O)c1 | 5.3 | 80 | – |
| Nc1ncnc2c1ncn2[C@@H]1O[C@H](CNS(=O)(=O)c2ccc(F)c([N+](=O)[O-])c2)[C@@H](O)[C@H]1O | 4.4 | 87 | – |
| CCN(C[C@H]1O[C@@H](n2cnc3c(N)ncnc32)[C@H](O)[C@@H]1O)S(=O)(=O)c1cccc(Cl)c1 | 0.442 | 65 | – |
| Nc1ncnc2c1ncn2[C@@H]1O[C@H](CNS(=O)(=O)c2ccc(C(F)(F)F)cc2[N+](=O)[O-])[C@@H](O)[C@H]1O | 3.5 | 60 | IC50 [3]: 3.3 µM |
| CCN(C[C@H]1O[C@@H](n2cnc3c(N)ncnc32)[C@H](O)[C@@H]1O)S(=O)(=O)c1cccc(C#N)c1 | 0.96 | 65 | – |
| CCN(C[C@H]1O[C@@H](n2cnc3c(N)ncnc32)[C@H](O)[C@@H]1O)S(=O)(=O)c1ccc(OC)c(C#N)c1 | 0.019 | 100 | IC50 [4]: 52.8 µM; Ratio IC50 [5]: > 2000; ΔTm [6]: 11 °C; inhibition (Homo sapiens): Dde; fold change (FC) [7]: 2000; Activity [8]: Active |
| COc1ccc(S(=O)(=O)N(CCCCNc2cccc3ccccc23)C[C@H]2O[C@@H](n3cnc4c(N)ncnc43)[C@H](O)[C@@H]2O)cc1[N+](=O)[O-] | 0.03 | 100 | ΔTm [6]: 11 °C; Activity [8]: Active |
| CCN(C[C@H]1O[C@@H](n2cnc3c(N)ncnc32)[C@H](O)[C@@H]1O)S(=O)(=O)c1ccc(Br)c([N+](=O)[O-])c1 | 0.08 | 100 | – |
| Nc1ncnc2c1ncn2[C@@H]1O[C@H](CNS(=O)(=O)c2cccc(Cl)c2)[C@@H](O)[C@H]1O | – | 20 | – |
| CCOC(=O)CCCCN(C[C@H]1O[C@@H](n2cnc3c(N)ncnc32)[C@H](O)[C@@H]1O)S(=O)(=O)c1ccc(OC)c([N+](=O)[O-])c1 | 0.114 | 100 | – |
| CCN(C[C@H]1O[C@@H](n2cnc3c(N)ncnc32)[C@H](O)[C@@H]1O)S(=O)(=O)c1cccc([N+](=O)[O-])c1 | 0.516 | 75 | – |
| Cc1ccc(S(=O)(=O)NC[C@H]2O[C@@H](n3cnc4c(N)ncnc43)[C@H](O)[C@@H]2O)cc1[N+](=O)[O-] | 0.342 | 100 | – |
| COc1ccc(S(=O)(=O)NC[C@H]2O[C@@H](n3cnc4c(N)ncnc43)[C@H](O)[C@@H]2O)cc1C#N | 0.514 | 100 | – |
| Nc1ncnc2c1ncn2[C@@H]1O[C@H](CNS(=O)(=O)c2cccc([N+](=O)[O-])c2)[C@@H](O)[C@H]1O | 3.59 | 80 | – |
| N#Cc1cc(S(=O)(=O)NC[C@H]2O[C@@H](n3cnc4c(N)ncnc43)[C@H](O)[C@@H]2O)ccc1Cl | 1.01 | 100 | – |
| CCc1ccc(S(=O)(=O)NC[C@H]2O[C@@H](n3cnc4c(N)ncnc43)[C@H](O)[C@@H]2O)cc1[N+](=O)[O-] | 0.244 | 98 | – |
| CCN(C[C@H]1O[C@@H](n2cnc3c(N)ncnc32)[C@H](O)[C@@H]1O)S(=O)(=O)c1ccc(Cl)c(Cl)c1 | 0.1 | 100 | – |

| Structure (SMILES) | IC50 [1] [µM] | inhibition [2] [%] | also measured |
| --- | --- | --- | --- |
| Nc1ncnc2c1ncn2[C@@H]1O[C@H](CNS(=O)(=O)c2ccc(Br)c([N+](=O)[O-])c2)[C@@H](O)[C@H]1O | 2.9 | 85 | – |
| CCN(C[C@H]1O[C@@H](n2cnc3c(N)ncnc32)[C@H](O)[C@@H]1O)S(=O)(=O)c1ccc(C)c([N+](=O)[O-])c1 | 0.038 | 100 | – |
| Nc1ncnc2c1ncn2[C@@H]1O[C@H](CNS(=O)(=O)c2cccc([N+](=O)[O-])c2Cl)[C@@H](O)[C@H]1O | 2.1 | 75 | IC50 [3]: 1.4 µM |
| Nc1ncnc2c1ncn2[C@@H]1O[C@H](CNS(=O)(=O)c2ccc(Cl)c(Cl)c2)[C@@H](O)[C@H]1O | 0.482 | 87 | – |
| Nc1ncnc2c1ncn2[C@@H]1O[C@H](CNS(=O)(=O)c2ccc([N+](=O)[O-])cc2Cl)[C@@H](O)[C@H]1O | – | 21 | – |
| Cc1ccc(S(=O)(=O)NC[C@H]2O[C@@H](n3cnc4c(N)ncnc43)[C@H](O)[C@@H]2O)cc1Cl | 0.344 | 90 | – |
| CCN(C[C@H]1O[C@@H](n2cnc3c(N)ncnc32)[C@H](O)[C@@H]1O)S(=O)(=O)c1ccc(C(F)(F)F)cc1[N+](=O)[O-] | 5 | 84 | – |
| COc1ccc(S(=O)(=O)NC[C@H]2O[C@@H](n3cnc4c(N)ncnc43)[C@H](O)[C@@H]2O)c([N+](=O)[O-])c1 | 1.4 | 70 | IC50 [3]: 2.6 µM |
| Nc1ncnc2c1ncn2[C@@H]1O[C@H](CNS(=O)(=O)c2ccc(Cl)cc2)[C@@H](O)[C@H]1O | 13 | 25 | – |
| CCN(C[C@H]1O[C@@H](n2cnc3c(N)ncnc32)[C@H](O)[C@@H]1O)S(=O)(=O)c1ccc(OC)c([N+](=O)[O-])c1 | 0.044 | 100 | – |
| COc1ccc(S(=O)(=O)NC[C@H]2O[C@@H](n3cnc4c(N)ncnc43)[C@H](O)[C@@H]2O)cc1[N+](=O)[O-] | 0.146 | 90 | – |
| COc1cc([N+](=O)[O-])ccc1S(=O)(=O)NC[C@H]1O[C@@H](n2cnc3c(N)ncnc32)[C@H](O)[C@@H]1O | 5.1 | 77 | IC50 [3]: 25 µM |
| N#Cc1cc(S(=O)(=O)NC[C@H]2O[C@@H](n3cnc4c(N)ncnc43)[C@H](O)[C@@H]2O)ccc1F | 0.899 | 90 | – |
| COc1ccc(S(=O)(=O)N(CCCCOC(C)=O)C[C@H]2O[C@@H](n3cnc4c(N)ncnc43)[C@H](O)[C@@H]2O)cc1[N+](=O)[O-] | 0.08 | 100 | – |
| Nc1ncnc2c1ncn2[C@@H]1O[C@H](CNS(=O)(=O)c2ccc([N+](=O)[O-])cc2)[C@@H](O)[C@H]1O | 14.1 | 25 | IC50 [3]: 7.6 µM |
| CCN(C[C@H]1O[C@@H](n2cnc3c(N)ncnc32)[C@H](O)[C@@H]1O)S(=O)(=O)c1ccc(C)c(Cl)c1 | 0.056 | 95 | ΔTm [6]: 11 °C; Activity [8]: Active |
